For orientation: MTD means the highest dose tested that stayed within the study's limit of toxicity.

This is an account of results in ChEMBL document CHEMBL1127020, “3-Quinolinecarboxamides. A series of novel orally-active antiherpetic agents” (1993).

In brackets after ≈: the same amount, converted by molar mass. Activity calls are given as the source filed them. The rule behind the calls is not given here.

Test [1] concerns Human alphaherpesvirus 2. The test is described as follows: (§1) Minimum effective dose against herpes simplex virus-2 (HSV-2) by oral administration in female mice. The test is classed as functional. To be noted: Human alphaherpesvirus 2, po; read-out: MED.
The test system of test [2] is Human alphaherpesvirus 2. The test is described as follows: (§2) In vitro minimum inhibitory concentration against herpes simplex virus-2 (HSV-2) by plaque-reduction assay in vero cells. The test is classed as functional.
The test system of test [3] is Human alphaherpesvirus 2. Put plainly: In vivo maximum tolerated dose against herpes simplex virus-2 (HSV-2) by oral administration in female mice. It is filed as functional.
The subject of test [4] is Human alphaherpesvirus 2. Put plainly: In vitro maximum tolerated level against herpes simplex virus-2 (HSV-2) by plaque-reduction assay in vero cells. The test is classed as functional. A general note: Plaques are areas of infected cells; plaque reduction assays count them against a control.
For another test, the system named is Mus musculus. The test is described as follows: Tested in vivo for minimum effective dose against herpes simplex virus-2 (HSV-2) by oral administration in female mice;not active. It is filed as functional, organism-based. Put shortly: (§3)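 Swiss female ICR mice (13–15 g) infected intravaginally with HSV-2 (Curtis) at a dose set for 80% mortality. Compound suspended in 1% gum tragacanth/2% Tween 80, given intragastrically at serial 2-fold doses, 20 mice per dose, 2 h before infection then twice daily for 5 d. Mortality followed 14 d; MED = lowest dose with survival differing from placebo (Mantel-Cox, Breslow).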

Test [5] has as its system Vero. The test is described as follows: Tested in vitro for minimum inhibitory concentration against herpes simplex virus-2 (HSV-2) by plaque-reduction assay in vero cells; not active. It is filed as functional, cell-based. To be noted: Chlorocebus sabaeus. An outline of the steps:
(§4)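 Vero monolayers (2 days old, confluent; Hank's MEM + 5% inactivated FCS, 37 °C, 2% CO2) infected with ~80 PFU; after 1-h adsorption, overlay of M199/5% FCS with 1:150 human immune serum globulin plus serial 2-fold compound dilutions (1:200 from DMSO). 3 d incubation, glutaraldehyde fix, crystal violet stain, plaque count. MIC = lowest concentration giving 50% plaque reduction; mean of ≥2 experiments.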

Test [6] has as its system Vero. The test is described as follows: Tested in vitro for minimum inhibitory concentration against herpes simplex virus-2 (HSV-2) 2115 strain by plaque-reduction assay in vero cells. The test is classed as functional. To be noted: Chlorocebus sabaeus. An outline of the steps: as §4
In test [7] the test system is Vero. Put plainly: Tested in vitro for minimum inhibitory concentration against herpes simplex virus-1 (HSV-1) KOS, ACG strain by plaque-reduction assay in vero cells. It is filed as functional. To be noted: Chlorocebus sabaeus. An outline of the steps: as §4
The subject of test [8] is Vero. The test is described as follows: Tested in vitro for minimum inhibitory concentration against herpes simplex virus-2 (HSV-2) curtis strain by plaque-reduction assay in vero cells. The test is classed as functional. To be noted: Chlorocebus sabaeus. Put shortly:
as §4

Test [9] deals with Vero. Put plainly: Tested in vitro for minimum inhibitory concentration against herpes simplex virus-1 (HSV-1) 1142 strain by plaque-reduction assay in vero cells. The test is classed as functional. The settings on record: Chlorocebus sabaeus. An outline of the steps:
as §4

Test [10] concerns Vero. The test is described as follows: Tested in vitro for minimum inhibitory concentration against herpes simplex virus-1 (HSV-1) F strain by plaque-reduction assay in vero cells. The test is classed as functional. The settings on record: Chlorocebus sabaeus. An outline of the steps: as §4
Test [11] concerns Vero. The test is described as follows: Tested in vitro for minimum inhibitory concentration against herpes simplex virus-1 (HSV-1) 2992 strain by plaque-reduction assay in vero cells. To be noted: Chlorocebus sabaeus. The test is classed as functional. Put shortly:
as §4

The subject of test [12] is Vero. The test is described as follows: Tested in vitro for minimum inhibitory concentration against herpes simplex virus-1 (HSV-1) KOS strain by plaque-reduction assay in vero cells. The test is classed as functional. The settings on record: Chlorocebus sabaeus. An outline of the steps:
as §4

In test [13] the test system is Vero. Put plainly: Tested in vitro for minimum inhibitory concentration against herpes simplex virus-2 (HSV-2) 2011 strain by plaque-reduction assay in vero cells. The test is classed as functional. To be noted: Chlorocebus sabaeus. Put shortly: as §4
Test [14] deals with Vero. Described as §2. The test is classed as functional, cell-based. The settings on record: Chlorocebus sabaeus. An outline of the steps: as §4
The test system of test [15] is Human alphaherpesvirus 2. Described as §1. It is filed as functional, organism-based. Put shortly: as §3
Test [16] relates to Human alphaherpesvirus 2. Described as §2. The test is classed as functional, organism-based. Put shortly: as §4
Test [17] relates to Vero. The test is described as follows: Tested in vitro for minimum inhibitory concentration against herpes simplex virus-2 (HSV-2) 2011 strain by plaque-reduction assay in vero cells. The settings on record: Chlorocebus sabaeus.

As for `CCn1cc(C(N)=O)c(=O)c2ccc(-c3ccncc3)cc21`, in the test with Human alphaherpesvirus 2 [1], the minimal effective dose came out at 50 mg/kg. The same compound had an MIC in the test on Human alphaherpesvirus 2 [2] of 6.5 µg/mL (≈ 22.2 µM). This compound also had an MTD in the test with Human alphaherpesvirus 2 [3] of 50 mg/kg. The same compound had an MTL in the test with Human alphaherpesvirus 2 [4] of 12.5 µg/mL.

`CCn1cc(C(=O)NO)c(=O)c2ccc(-c3ccncc3)cc21` came in with an MIC against Human alphaherpesvirus 2 [2] of 6.8 µg/mL (≈ 22 µM). For the same compound, in the test with Mus musculus, the MED entry was “inactive”. This compound also returned an MTD with Human alphaherpesvirus 2 [3] of 100 mg/kg. Moreover, the MTL with Human alphaherpesvirus 2 [4] turned out to be 25 µg/mL.

As to `NC(=O)c1cn(-c2cccc(F)c2)c2cc(-c3ccncc3)ccc2c1=O`, the minimal effective dose in the test with Human alphaherpesvirus 2 [1] stood at 50 mg/kg. The compound also returned an MIC against Human alphaherpesvirus 2 [2] of 0.71 µg/mL (≈ 1.98 µM). In addition, in the test with Human alphaherpesvirus 2 [3], the MTD was 50 mg/kg. In addition, the MTL in the test on Human alphaherpesvirus 2 [4] was >25 µg/mL.

With `CCn1cc(C(=O)N(C)O)c(=O)c2ccc(-c3ccncc3)cc21`, the MIC entry in the test with Vero [5] is “inactive”. The compound also had an MTL in the test with Human alphaherpesvirus 2 [4] of 50 µg/mL.

As to `NC(=O)c1cn(-c2ccc(Cl)c(Cl)c2)c2cc(-c3ccncc3)ccc2c1=O`, in the test on Human alphaherpesvirus 2 [1], the minimal effective dose is 50 mg/kg. Further, the MIC against Human alphaherpesvirus 2 [2] stood at 0.52 µg/mL (≈ 1.27 µM). This compound gave an MTD with Human alphaherpesvirus 2 [3] of 100 mg/kg. The MTL with Human alphaherpesvirus 2 [4] was >100 µg/mL.

Take `Nc1nc2c(ncn2COCCO)c(=O)[nH]1` [ACYCLOVIR]: the MIC against Vero [6] was 77 µg/mL (≈ 342 µM); in the test on Vero [7], 43 µg/mL (≈ 191 µM); with Vero [8], 1.3 µg/mL (≈ 5.77 µM); against Vero [9], 7.8 µg/mL (≈ 34.6 µM); against Vero [10], 0.29 µg/mL (≈ 1.29 µM); in the test on Human alphaherpesvirus 2 [2] it was 1.3 µg/mL (≈ 5.77 µM). The results for the MIC with Vero [11], in the test on Vero [12] and in the test with Vero [13] were 11 µg/mL (≈ 48.8 µM), 0.14 µg/mL (≈ 0.622 µM) and 43 µg/mL (≈ 191 µM), respectively. In addition, in the test with Human alphaherpesvirus 2 [1], the minimal effective dose was determined as 12 mg/kg. The MTD in the test on Human alphaherpesvirus 2 [3] is >200 mg/kg. Besides, in the test with Human alphaherpesvirus 2 [4], the MTL was >200 µg/mL.

As to `NC(=O)c1cn(-c2ccc(Br)cc2)c2cc(-c3ccncc3)ccc2c1=O`, in the test on Human alphaherpesvirus 2 [1], the minimal effective dose turned out to be 50 mg/kg. In the test on Human alphaherpesvirus 2 [2], this compound registered an MIC of 0.47 µg/mL (≈ 1.12 µM). This compound also returned an MTD in the test with Human alphaherpesvirus 2 [3] of 50 mg/kg. For the same compound, the MTL in the test on Human alphaherpesvirus 2 [4] is >12.5 µg/mL.

With `NC(=O)c1cn(-c2ccncc2)c2cc(-c3ccncc3)ccc2c1=O`, the minimal effective dose with Human alphaherpesvirus 2 [1] turned out to be 75 mg/kg. The MIC against Human alphaherpesvirus 2 [2] was 7.2 µg/mL (≈ 21 µM). Moreover, the maximum tolerated dose (MTD) with Human alphaherpesvirus 2 [3] stood at 75 mg/kg. In addition, the MTL with Human alphaherpesvirus 2 [4] was >200 µg/mL.

For the compound `CCn1c(=O)c(C(N)=O)c(O)c2ccc(-c3ccncc3)cc21`, the minimal effective dose in the test with Human alphaherpesvirus 2 [1] was 100 mg/kg. This compound had an MIC against Human alphaherpesvirus 2 [2] of 2.1 µg/mL (≈ 6.79 µM). The MTD in the test on Human alphaherpesvirus 2 [3] was 100 mg/kg. In the test on Human alphaherpesvirus 2 [4], the MTL stood at 6.25 µg/mL.

For `CCn1cc(C(=O)NN)c(=O)c2ccc(-c3ccncc3)cc21`, in the test with Human alphaherpesvirus 2 [2], the MIC came to 38 µg/mL (≈ 123 µM). Moreover, the MED result with Mus musculus is “inactive”. The compound also gave a maximal tolerated dose (MTD) in the test with Human alphaherpesvirus 2 [3] of 100 mg/kg. The compound further showed an MTL with Human alphaherpesvirus 2 [4] of 50 µg/mL.

With `CCn1cc(C(=O)NC)c(=O)c2ccc(-c3ccncc3)cc21`, in the test with Human alphaherpesvirus 2 [1], the minimal effective dose turned out to be 50 mg/kg. The compound also yielded an MIC in the test on Human alphaherpesvirus 2 [2] of 9 µg/mL (≈ 29.3 µM). For the same compound, in the test with Human alphaherpesvirus 2 [3], the MTD turned out to be 50 mg/kg. In the test on Human alphaherpesvirus 2 [4], the MTL is >25 µg/mL.

On to `CCn1cc(C(=O)NNC)c(=O)c2ccc(-c3ccncc3)cc21`, for which the MTL in the test on Human alphaherpesvirus 2 [4] is 25 µg/mL. Also, the MIC entry in the test on Vero [14] was “inactive”.

On to `NC(=O)c1c(N)n(-c2ccc(F)cc2)c2cc(-c3ccncc3)ccc2c1=O`, for which, in the test with Human alphaherpesvirus 2 [1], the minimal effective dose came to 50 mg/kg. In the test on Human alphaherpesvirus 2 [2], this compound showed an MIC of 0.33 µg/mL (≈ 0.881 µM). Besides, the MTD in the test with Human alphaherpesvirus 2 [3] was determined as 50 mg/kg. Also, the MTL in the test with Human alphaherpesvirus 2 [4] was >100 µg/mL.

As for `NC(=O)c1cn(-c2ccccc2)c2cc(-c3ccncc3)ccc2c1=O`, in the test with Human alphaherpesvirus 2 [1], the minimal effective dose was 25 mg/kg. This compound displayed an MIC in the test with Human alphaherpesvirus 2 [2] of 0.78 µg/mL (≈ 2.28 µM). Also, the MTD with Human alphaherpesvirus 2 [3] turned out to be 50 mg/kg. Further, the MTL with Human alphaherpesvirus 2 [4] turned out to be 6.25 µg/mL.

Regarding `NC(=O)c1cn(-c2ccccc2F)c2cc(-c3ccncc3)ccc2c1=O`, the MED entry with Human alphaherpesvirus 2 [15] is “inactive”. Besides, the MIC result in the test on Human alphaherpesvirus 2 [16] is “inactive”. In addition, in the test on Human alphaherpesvirus 2 [3], the MTD came to 100 mg/kg. Moreover, in the test on Human alphaherpesvirus 2 [4], the MTL amounted to 1.6 µg/mL.

As to `NC(=O)c1cn(-c2ccc(F)cc2)c2cc(-c3ccncc3)ccc2c1=O`, the MIC was determined as 0.13 µg/mL (≈ 0.362 µM) against Vero [6]; 0.32 µg/mL (≈ 0.89 µM) in the test on Vero [7]; 0.24 µg/mL (≈ 0.668 µM) in the test with Vero [8]; 0.18 µg/mL (≈ 0.501 µM) with Vero [9]; 0.13 µg/mL (≈ 0.362 µM) with Vero [10]; 0.24 µg/mL (≈ 0.668 µM) against Human alphaherpesvirus 2 [2]. Besides, the MIC in the test with Vero [11] amounted to 0.24 µg/mL (≈ 0.668 µM); in the test on Vero [12], 0.23 µg/mL (≈ 0.64 µM); with Vero [17], 0.15 µg/mL (≈ 0.417 µM). For the same compound, the minimal effective dose in the test on Human alphaherpesvirus 2 [1] amounted to 25 mg/kg. The compound further registered a maximal tolerated dose (MTD) in the test with Human alphaherpesvirus 2 [3] of 50 mg/kg. The same compound yielded an MTL with Human alphaherpesvirus 2 [4] of 6.25 µg/mL.

Regarding `NC(=O)c1cn(-c2ccc(Cl)cc2)c2cc(-c3ccncc3)ccc2c1=O`, in the test with Human alphaherpesvirus 2 [1], the minimal effective dose is 50 mg/kg. The same compound had an MIC against Human alphaherpesvirus 2 [2] of 0.4 µg/mL (≈ 1.06 µM). This compound returned an MTD with Human alphaherpesvirus 2 [3] of 100 mg/kg. The MTL in the test with Human alphaherpesvirus 2 [4] is >25 µg/mL.

Turning to `NC(=O)c1cn(-c2ccc(F)cc2)c2cc(-c3cc[n+]([O-])cc3)ccc2c1=O`, the minimal effective dose with Human alphaherpesvirus 2 [1] came to 25 mg/kg. The compound also gave an MTD in the test on Human alphaherpesvirus 2 [3] of 100 mg/kg. For the same compound, in the test with Human alphaherpesvirus 2 [4], the MTL was >12.5 µg/mL. The MIC entry in the test with Vero [14] was “inactive”.
